Active and inactive are the calls of the source. No cut-off for these calls is given here.
What was measured:
[1] = Negative ionotropic activity in potassium depolarized guinea pig longitudinal smooth muscle assessed as inhibition of calcium-induced contraction; assay type: functional, Cavia porcellus
[2] = system: Cystic fibrosis transmembrane conductance regulator (Homo sapiens), P13569 [F508del]; assay: Activity at CFTR F508 deletion mutant expressed in forskolin-stimulated FRT cells assessed as maximal increase in iodine influx measured as YFP quenching rate after 24 hrs by fluorescence assay; assay type: cell-based
Method in brief: (§1)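 ΔF508-CFTR and halide-sensitive YFP coexpressed in FRT cells, held at 27 °C for 24 h for rescue, then stimulated 30–40 min with 20 μM forskolin with or without compound at 0.2, 2 and 20 μM. Fluorescence read before and after I– addition (100 mM final). Normalized decay fitted exponentially for maximal quenching rate; dose–response fitted with Hill equation for potency and maximal effect. Three independent determinations.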

[3] = Binding affinity to CFTR F508 deletion mutant expressed in forskolin-stimulated FRT cells assessed as increase in iodine influx measured as YFP quenching rate after 24 hrs by fluorescence assay; assay type: cell-based; method in brief: as §1
[4] = system: Cystic fibrosis transmembrane conductance regulator (Homo sapiens), P13569 [F508del]; assay: Activity at CFTR F508 deletion mutant expressed in forskolin-stimulated FRT cells assessed as maximal increase in iodine influx measured as YFP quenching rate at 0.2 uM after 24 hrs by fluorescence assay; assay type: cell-based; method in brief: as §1
Cavia porcellus [5] = organism: Cavia porcellus; assay: Negative ionotropic activity in potassium depolarized guinea pig longitudinal smooth muscle assessed as inhibition of calcium-induced contraction at 3 X 10^-7 M; assay type: functional
[6] = Negative chronotropic activity against potassium-induced contraction in guinea pig right atrium assessed as decrease atrial rate at 10^-5 M relative to control; assay type: functional; details: Cavia porcellus, Cardiac atrium
Method in brief: (§2)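 Spontaneously beating isolated guinea pig right atrium, pretreatment rate 165–190 beats/min. Drugs added cumulatively. Decrease in atrial rate expressed as percent change from control, n = 7–8. […] Control versus treated tested at each concentration by Student's t-test, P < 0.05. Mean ± SEM.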

[7] = Negative chronotropic activity against potassium-induced contraction in guinea pig right atrium assessed as decrease atrial rate; assay type: functional, tissue-based; details: Cavia porcellus, Cardiac atrium; method in brief: as §2
[8] = Negative ionotropic activity against potassium-induced contraction in guinea pig left atrium assessed as […] at 5 X 10^-5 M relative to control; assay type: functional; details: Cavia porcellus, Cardiac atrium
Method in brief: (§3)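 Isolated guinea pig left atrium paced at 1 Hz. Drugs added cumulatively. Negative inotropic effect expressed as percent change from control, n = 5–6. […] Student's t-test against control at each concentration, P < 0.05. Mean ± SEM.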

Aorta [9] = assay: Vasorelaxant activity in potassium depolarized guinea pig aortic strip assessed as inhibition of calcium-induced contraction at 10^-4 M; assay type: functional; details: Cavia porcellus
Method in brief: (§4)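 Guinea pig aortic strips depolarized with 80 mM K+, with cumulative drug addition. Relaxation given as mean ± SEM. […] Student's t-test against control, P < 0.05.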

[10] = Ratio EC50 for negative chronotropic activity against potassium-induced contraction in guinea pig right atrium to EC50 for negative […] activity against potassium-induced contraction in guinea pig left atrium; assay type: functional, Cavia porcellus, Cardiac atrium
Cavia porcellus [11] = organism: Cavia porcellus; assay: Negative ionotropic activity in potassium depolarized guinea pig longitudinal smooth muscle assessed as inhibition of calcium-induced contraction at 10^-6 M; assay type: functional
[12] = Negative ionotropic activity against potassium-induced contraction in guinea pig left atrium assessed as decrease in developed tension; details: Cavia porcellus, Cardiac atrium
[13] = Bronchodilatory activity in guinea pig trachea assessed as inhibition of carbachol-induced contraction at 10^-5 M; assay type: functional; details: Cavia porcellus
[14] = Bronchodilatory activity in guinea pig trachea assessed as inhibition of carbachol-induced contraction; assay type: functional, tissue-based, Cavia porcellus
[15] = Negative chronotropic activity against potassium-induced contraction in guinea pig right atrium assessed as decrease atrial rate at 10^-7 M relative to control; assay type: functional; details: Cavia porcellus, Cardiac atrium
Method in brief: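 Isolated spontaneously beating guinea pig right atrium with pretreatment heart rate of 165–190 beats/min. Compound was added cumulatively. Atrial rate decrease at the stated concentration is given as percent change from control, mean ± SEM, n = 7–8. Control versus treated values at each concentration were compared by Student's t-test at P < 0.05.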

[16] = Negative ionotropic activity against potassium-induced contraction in guinea pig left atrium assessed as […] at 10^-5 M relative to control; assay type: functional; details: Cavia porcellus, Cardiac atrium; method in brief: as §3
Aorta [17] = assay: Vasorelaxant activity in potassium depolarized guinea pig aortic strip assessed as inhibition of calcium-induced contraction at 10^-6 M; assay type: functional; details: Cavia porcellus; method in brief: as §4
Aorta [18] = assay: Vasorelaxant activity in potassium depolarized guinea pig aortic strip assessed as inhibition of calcium-induced contraction; assay type: functional, tissue-based; details: Cavia porcellus; method in brief: as §4
Cavia porcellus [19] = organism: Cavia porcellus; assay: […] activity in potassium depolarized guinea pig longitudinal smooth muscle assessed as inhibition of calcium-induced contraction at 5 X 10^-9 M; assay type: functional
[20] = Negative chronotropic activity against potassium-induced contraction in guinea pig right atrium assessed as decrease atrial rate at 10^-4 M relative to control; assay type: functional; details: Cavia porcellus, Cardiac atrium; method in brief: as §2
[21] = Negative ionotropic activity against potassium-induced contraction in guinea pig left atrium assessed as […] at 10^-4 M relative to control; assay type: functional; details: Cavia porcellus, Cardiac atrium; method in brief: as §3
Cavia porcellus [22] = organism: Cavia porcellus; assay: Negative ionotropic activity in potassium depolarized guinea pig longitudinal smooth muscle assessed as inhibition of calcium-induced contraction at 10^-8 M; assay type: functional
Cavia porcellus [23] = organism: Cavia porcellus; assay: Negative ionotropic activity in potassium depolarized guinea pig longitudinal smooth muscle assessed as inhibition of calcium-induced contraction at 5 X 10^-5 M; assay type: functional
[24] = Negative ionotropic activity against potassium-induced contraction in guinea pig left atrium assessed as […] at 5 X 10^-6 M relative to control; assay type: functional; details: Cavia porcellus, Cardiac atrium; method in brief: as §3
Aorta [25] = assay: Vasorelaxant activity in potassium depolarized guinea pig aortic strip assessed as inhibition of calcium-induced contraction at 5 X 10^-5 M; assay type: functional; details: Cavia porcellus; method in brief: as §4
Aorta [26] = assay: Vasorelaxant activity in potassium depolarized guinea pig aortic strip assessed as inhibition of calcium-induced contraction at 5 X 10^-7 M; assay type: functional; details: Cavia porcellus; method in brief: as §4
[27] = Ratio EC50 for nifedipine to compound for negative […] activity against potassium-induced contraction in left atrium of guinea pig; assay type: functional, Cavia porcellus, Cardiac atrium
Cavia porcellus [28] = organism: Cavia porcellus; assay: Negative ionotropic activity in potassium depolarized guinea pig longitudinal smooth muscle assessed as inhibition of calcium-induced contraction at 10^-5 M; assay type: functional
[29] = Ratio IC50 for nifedipine to compound for bronchodilatory activity in guinea pig trachea assessed as carbachol-induced contraction; assay type: functional, Cavia porcellus
[30] = system: Cystic fibrosis transmembrane conductance regulator (Homo sapiens), P13569 [F508del]; assay: Activity at CFTR F508 deletion mutant expressed in forskolin-stimulated FRT cells assessed as maximal increase in iodine influx measured as YFP quenching rate after 24 hrs by fluorescence assay relative to nifedipine; assay type: cell-based; method in brief: as §1
[31] = Negative ionotropic activity against potassium-induced contraction in guinea pig left atrium assessed as […] at 5 X 10^-7 M relative to control; assay type: functional; details: Cavia porcellus, Cardiac atrium; method in brief: as §3
Aorta [32] = assay: Vasorelaxant activity in potassium depolarized guinea pig aortic strip assessed as inhibition of calcium-induced contraction at 10^-5 M; assay type: functional; details: Cavia porcellus; method in brief: as §4
[33] = Bronchodilatory activity in guinea pig trachea assessed as inhibition of carbachol-induced contraction at 10^-4 M; assay type: functional; details: Cavia porcellus
[34] = Negative chronotropic activity against potassium-induced contraction in guinea pig right atrium assessed as decrease atrial rate at 10^-6 M relative to control; assay type: functional; details: Cavia porcellus, Cardiac atrium; method in brief: as §2
Cavia porcellus [35] = organism: Cavia porcellus; assay: Negative ionotropic activity in potassium depolarized guinea pig longitudinal smooth muscle assessed as inhibition of calcium-induced contraction at 10^-7 M; assay type: functional
[36] = Negative chronotropic activity against potassium-induced contraction in guinea pig right atrium assessed as decrease atrial rate at 5 X 10^-7 M relative to control; assay type: functional; details: Cavia porcellus, Cardiac atrium; method in brief: as §2
[37] = Negative ionotropic activity against potassium-induced contraction in guinea pig left atrium assessed as […] at 10^-7 M relative to control; assay type: functional; details: Cavia porcellus, Cardiac atrium; method in brief: as §3
Cavia porcellus [38] = organism: Cavia porcellus; assay: Negative ionotropic activity in potassium depolarized guinea pig longitudinal smooth muscle assessed as inhibition of calcium-induced contraction at 5 X 10^-7 M; assay type: functional
[39] = Bronchodilatory activity in guinea pig trachea assessed as inhibition of carbachol-induced contraction at 10^-7 M; assay type: functional; details: Cavia porcellus

Chain of Cystic fibrosis transmembrane conductance regulator (Homo sapiens), P13569 [F508del] (P13569 as listed by the source): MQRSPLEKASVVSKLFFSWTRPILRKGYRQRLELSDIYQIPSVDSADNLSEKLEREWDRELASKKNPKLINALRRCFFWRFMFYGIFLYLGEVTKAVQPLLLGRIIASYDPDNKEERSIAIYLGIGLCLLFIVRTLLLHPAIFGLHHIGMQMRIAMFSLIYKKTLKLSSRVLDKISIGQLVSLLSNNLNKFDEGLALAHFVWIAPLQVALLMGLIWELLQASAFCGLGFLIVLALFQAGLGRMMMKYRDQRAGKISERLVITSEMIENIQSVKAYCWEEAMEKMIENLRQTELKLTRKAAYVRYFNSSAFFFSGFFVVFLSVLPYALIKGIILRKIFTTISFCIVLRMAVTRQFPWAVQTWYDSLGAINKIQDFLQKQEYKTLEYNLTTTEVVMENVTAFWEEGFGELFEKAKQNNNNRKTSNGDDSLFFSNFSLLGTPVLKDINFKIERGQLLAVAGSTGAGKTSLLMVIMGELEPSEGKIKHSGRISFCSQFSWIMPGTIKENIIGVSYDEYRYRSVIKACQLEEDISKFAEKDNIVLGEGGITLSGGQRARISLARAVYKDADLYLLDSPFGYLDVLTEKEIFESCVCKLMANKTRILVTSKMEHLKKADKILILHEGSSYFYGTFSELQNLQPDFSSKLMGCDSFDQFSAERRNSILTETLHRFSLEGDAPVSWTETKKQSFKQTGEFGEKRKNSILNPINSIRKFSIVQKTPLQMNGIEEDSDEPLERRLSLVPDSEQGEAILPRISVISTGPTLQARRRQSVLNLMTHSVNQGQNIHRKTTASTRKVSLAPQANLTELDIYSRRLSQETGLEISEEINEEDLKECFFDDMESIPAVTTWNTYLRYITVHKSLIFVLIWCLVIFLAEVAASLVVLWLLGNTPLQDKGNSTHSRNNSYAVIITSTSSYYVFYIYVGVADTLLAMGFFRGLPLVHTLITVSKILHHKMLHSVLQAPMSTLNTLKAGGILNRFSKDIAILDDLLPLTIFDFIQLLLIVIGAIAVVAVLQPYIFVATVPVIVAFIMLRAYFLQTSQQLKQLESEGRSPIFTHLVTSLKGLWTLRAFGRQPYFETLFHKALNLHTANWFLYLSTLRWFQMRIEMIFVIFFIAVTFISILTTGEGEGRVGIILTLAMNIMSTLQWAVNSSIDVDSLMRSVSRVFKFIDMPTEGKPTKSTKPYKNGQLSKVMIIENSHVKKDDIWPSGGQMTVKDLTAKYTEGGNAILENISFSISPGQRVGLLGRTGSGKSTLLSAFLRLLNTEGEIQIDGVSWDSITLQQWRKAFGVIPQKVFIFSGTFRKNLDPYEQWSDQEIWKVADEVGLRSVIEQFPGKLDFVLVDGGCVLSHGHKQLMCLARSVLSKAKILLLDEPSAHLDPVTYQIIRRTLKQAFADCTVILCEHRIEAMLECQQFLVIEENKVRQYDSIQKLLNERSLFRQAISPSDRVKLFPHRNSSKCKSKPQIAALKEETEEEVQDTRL

Compound	IC50 [1] [nM]	Emax [2] [ms-1]	Kd [3] [nM]	Activity [4]	EC50 [7] [nM]	inhibition at 100 µM (Aorta [9]) [%]	EC50 [12] [nM]	inhibition at 10 µM [13] [%]	IC50 [14] [nM]	other results
COC(=O)C1=C(C)NC(C)=C(C(=O)OC)C1c1c(C(F)(F)F)nc2sccn12	210	60	28300	inactive	–	–	–	–	–	inhibition (Cavia porcellus [5]): 70%
C=CCOC(=O)C1=C(C)NC(C)=C(C(=O)OCC=C)C1c1c(-c2ccc(C(F)(F)F)cc2)nc2sc(C)c(C)n12	460	42	320	inactive	8960	32	270	–	–	inhibition at 10 µM [6]: 52%; inhibition at 50 µM [8]: 93%; Ratio EC50 [10]: 33; inhibition (Cavia porcellus [11]): 72%
COC(=O)C1=C(C)NC(C)=C(C(=O)OC)C1c1ccccc1[N+](=O)[O-] [NIFEDIPINE]	–	58	2900	–	39	–	260	62	96	inhibition at 0.1 µM [15]: 85%; inhibition at 10 µM [16]: 97%; inhibition at 1 µM (Aorta [17]): 82%; IC50 (Aorta [18]): 9 nM; inhibition (Cavia porcellus [19]): 70%
COC(=O)C1=C(C)NC(C)=C(C(=O)OC)C1c1c(-c2ccc(OC(F)(F)F)cc2)nc2sccn12	3.3	64	3500	inactive	–	–	2330	26	–	inhibition at 100 µM [20]: 33%; inhibition at 100 µM [21]: 89%; inhibition at 1 µM (Aorta [17]): 60%; IC50 (Aorta [18]): 16 nM; inhibition (Cavia porcellus [22]): 73%
O=c1c(-c2ccc(O)cc2)coc2cc(O)cc(O)c12 [GENISTEIN]	9950	61	–	–	44500	–	28	14	–	inhibition (Cavia porcellus [23]): 84%; inhibition at 100 µM [20]: 68%; inhibition at 5 µM [24]: 71%; inhibition at 50 µM (Aorta [25]): 22%
COC(=O)C1=C(C)NC(C)=C(C(=O)OC)C1c1c(-c2ccc(C(F)(F)F)cc2)nc2sccn12	4.6	64	3200	inactive	–	–	120	67	61	inhibition at 0.1 µM [15]: 33%; inhibition at 10 µM [16]: 96%; inhibition at 0.5 µM (Aorta [26]): 36%; Ratio EC50 [27]: 2.6; inhibition (Cavia porcellus [22]): 69%
C=CCOC(=O)C1=C(C)NC(C)=C(C(=O)OCC=C)C1c1ccc(C(C)(C)C)cc1	1850	56	170	–	–	–	2.2	68	0.59	inhibition (Cavia porcellus [28]): 52%; Ratio IC50 [29]: 163; Ratio [30]: 17; inhibition at 10 µM [6]: 5%; inhibition at 0.5 µM [31]: 71%; inhibition at 10 µM (Aorta [32]): 12%
CCOC(=O)C1=C(C)NC(C)=C(C(=O)OCC)C1c1c(C(F)(F)F)nc2sccn12	14	60	19400	inactive	–	48	1070	–	1110	inhibition at 100 µM [33]: 77%; inhibition at 1 µM [34]: 40%; inhibition at 100 µM [21]: 93%; inhibition (Cavia porcellus [35]): 90%
CCOC(=O)C1=C(C)NC(C)=C(C(=O)OCC)C1c1c(-c2ccc(C(F)(F)F)cc2)nc2sccn12	0.88	42	180	inactive	150	6	33	57	130	inhibition at 0.5 µM [36]: 64%; inhibition at 0.1 µM [37]: 90%; inhibition (Cavia porcellus [19]): 83%
COC(=O)C1=C(C)NC(C)=C(C(=O)OC)C1c1c(-c2cccc(C(F)(F)F)c2)nc2sccn12	36	65	2800	inactive	–	–	–	–	–	inhibition (Cavia porcellus [38]): 96%; inhibition at 0.1 µM [39]: 19%; Ratio EC50 [10]: 12

Source: ChEMBL document CHEMBL1811821, “Cystic fibrosis: a new target for 4-Imidazo[2,1-b]thiazole-1,4-dihydropyridines” (J Med Chem, 2011)
